Common to all, as to format: functional
In assay [1] the test system is Mycobacterium tuberculosis. Put plainly: Antimycobacterial activity against Mycobacterium tuberculosis H37Rv ATCC 27294 after 7 days by resazurin method. The settings on record: H37Rv ATCC 27294, 168 h. The method, boiled down:
(§1)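 H37Rv was grown in Middlebrook 7H9 broth with 10% OADC, diluted to McFarland 2 in the same medium, and added to fresh medium in 96-well plates with compound. Compounds were tested at 1, 10 and 100. The dye turned pink in controls after […] at 37 °C.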

For a further assay, the system named is Pseudomonas aeruginosa. Put plainly: Antibacterial activity against Pseudomonas aeruginosa ATCC 27853 after 18 to 24 hrs by […].
The subject of assay [2] is Mycolicibacterium smegmatis. Nature of the assay: Antimycobacterial activity against Mycobacterium smegmatis ATCC 19420 after 7 days by resazurin method. The following applies: ATCC 19420, 168 h. Summed up:
(§2)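 MIC was determined by resazurin microplate assay. Resazurin turns from blue to pink when reduced by viable cells, and wells with no colour change were scored as inhibited. Isoniazid and rifampicin were reference drugs.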

A further assay has as its system Escherichia coli. Nature of the assay: Antibacterial activity against Escherichia coli ATCC 25922 after 18 to 24 hrs by […].
The subject of a further assay is Klebsiella pneumoniae. Nature of the assay: Antibacterial activity against Klebsiella pneumoniae after 18 to 24 hrs by […].
Assay [3] has as its system Mycobacterium tuberculosis. Put plainly: Antimycobacterial activity against Mycobacterium tuberculosis H37Rv ATCC 27294 assessed as inhibition of bacterial growth at 1 to 100 ug/ml after 7 days by resazurin method. The method, boiled down:
as §1

Another assay has as its system Streptococcus pyogenes. Nature of the assay: Antibacterial activity against Streptococcus pyogenes after 18 to 24 hrs by serial plate dilution method.
A further assay concerns Staphylococcus aureus. Nature of the assay: Antibacterial activity against Staphylococcus aureus ATCC 25923 after 18 to 24 hrs by serial plate dilution method.
The subject of assay [4] is Mycolicibacterium fortuitum. Put plainly: Antimycobacterial activity against Mycobacterium fortuitum ATCC 19542 after 7 days by resazurin method. The following applies: ATCC 19542, 168 h. The method, boiled down:
as §2

Structures are written as SMILES. In brackets after ≈: the same amount, converted by molar mass.

For `COc1ccc2nc(C)cc(-n3cc(CNS(=O)(=O)c4ccc(C)cc4)nn3)c2c1`, the MIC is 10 µg/mL (≈ 23.6 µM) in assay [1]; 6.25 µg/mL (≈ 14.8 µM) in the assay on Pseudomonas aeruginosa; 100 µg/mL (≈ 236 µM) in [2]; 6.25 µg/mL (≈ 14.8 µM) in the assay with Escherichia coli; 6.25 µg/mL (≈ 14.8 µM) in the assay with Klebsiella pneumoniae; 6.25 µg/mL (≈ 14.8 µM) in the assay with Streptococcus pyogenes. For the same compound, the minimum inhibitory concentration (MIC) was determined as 3.12 µg/mL (≈ 7.37 µM) with Staphylococcus aureus and 100 µg/mL (≈ 236 µM) in [4]. Further, the “inhibition (INH)” value in assay [3] is given as 85%.

Regarding `COc1ccc(S(=O)(=O)NCc2cn(-c3cc(C)nc4ccc(OC)cc34)nn2)cc1`, the MIC in assay [1] worked out at 0.625 µg/mL (≈ 1.42 µM); in the assay on Pseudomonas aeruginosa it was 1.6 µg/mL (≈ 3.64 µM); in [2], 10 µg/mL (≈ 22.8 µM); against Escherichia coli, 3.12 µg/mL (≈ 7.1 µM); in the assay with Klebsiella pneumoniae it was 1.6 µg/mL (≈ 3.64 µM); against Streptococcus pyogenes, 1.6 µg/mL (≈ 3.64 µM). The MIC in the assay with Staphylococcus aureus worked out at 6.25 µg/mL (≈ 14.2 µM); in assay [4] it was 10 µg/mL (≈ 22.8 µM). In assay [3], the “inhibition (INH)” value turned out to be 90%.

As for `COc1ccc2nc(C)cc(-n3cc(CN4CCN(C(=O)C5CCC5)CC4)nn3)c2c1`, the MIC in assay [1] was found to be 10 µg/mL (≈ 23.8 µM); against Pseudomonas aeruginosa it was 0.8 µg/mL (≈ 1.9 µM); in [2], 100 µg/mL (≈ 238 µM); against Escherichia coli it was 1.6 µg/mL (≈ 3.8 µM); against Klebsiella pneumoniae, 3.12 µg/mL (≈ 7.42 µM); in the assay on Streptococcus pyogenes it was 1.6 µg/mL (≈ 3.8 µM). Further, the MIC with Staphylococcus aureus was 1.6 µg/mL (≈ 3.8 µM); in [4] it was 100 µg/mL (≈ 238 µM). Also, the “inhibition (INH)” value in assay [3] came to 90%.

Turning to `COc1ccc2nc(C)cc(-n3cc(CN4CCN(C(=O)c5ccccc5)CC4)nn3)c2c1`, the MIC is 10 µg/mL (≈ 22.6 µM) in [1]; 0.4 µg/mL (≈ 0.904 µM) against Pseudomonas aeruginosa; 100 µg/mL (≈ 226 µM) in assay [2]; 0.4 µg/mL (≈ 0.904 µM) against Escherichia coli; 0.4 µg/mL (≈ 0.904 µM) in the assay with Klebsiella pneumoniae; 0.8 µg/mL (≈ 1.81 µM) in the assay with Streptococcus pyogenes. For the same compound, the MIC with Staphylococcus aureus turned out to be 0.8 µg/mL (≈ 1.81 µM); in assay [4], 100 µg/mL (≈ 226 µM). Also, the “inhibition (INH)” value in assay [3] is 85%.

On to `COc1ccc2nc(C)cc(-n3cc(CNC(=O)c4ccc(F)cc4)nn3)c2c1`, for which the MIC stood at 0.625 µg/mL (≈ 1.6 µM) in assay [1]; 0.2 µg/mL (≈ 0.511 µM) against Pseudomonas aeruginosa; 10 µg/mL (≈ 25.5 µM) in assay [2]; 0.2 µg/mL (≈ 0.511 µM) in the assay on Escherichia coli; 0.2 µg/mL (≈ 0.511 µM) in the assay on Klebsiella pneumoniae; 0.2 µg/mL (≈ 0.511 µM) in the assay on Streptococcus pyogenes. Further, the MIC in the assay on Staphylococcus aureus came to 0.8 µg/mL (≈ 2.04 µM); in [4] it was 100 µg/mL (≈ 255 µM). Further, the “inhibition (INH)” value in [3] is listed as 90%.

As to `COc1ccc2nc(C)cc(-n3cc(CNC(C)=O)nn3)c2c1`, the MIC is 0.625 µg/mL (≈ 2.01 µM) in assay [1]; 0.2 µg/mL (≈ 0.642 µM) in the assay with Pseudomonas aeruginosa; 10 µg/mL (≈ 32.1 µM) in [2]; 0.1 µg/mL (≈ 0.321 µM) in the assay on Escherichia coli; 0.1 µg/mL (≈ 0.321 µM) in the assay on Klebsiella pneumoniae; 0.2 µg/mL (≈ 0.642 µM) with Streptococcus pyogenes. The MIC against Staphylococcus aureus stood at 0.4 µg/mL (≈ 1.28 µM); in [4], 10 µg/mL (≈ 32.1 µM). In addition, in assay [3], the “inhibition (INH)” value is 95%.

On to `COc1ccc2nc(C)cc(-n3cc(CNS(=O)(=O)c4ccc(Cl)c(Cl)c4)nn3)c2c1`, for which the MIC in assay [1] came to 100 µg/mL (≈ 209 µM); against Pseudomonas aeruginosa, 12.5 µg/mL (≈ 26.1 µM); in assay [2], 100 µg/mL (≈ 209 µM); against Escherichia coli, 12.5 µg/mL (≈ 26.1 µM); against Klebsiella pneumoniae it was 3.12 µg/mL (≈ 6.52 µM); in the assay on Streptococcus pyogenes, 3.12 µg/mL (≈ 6.52 µM). In addition, the values for the minimal inhibitory concentration (MIC) (with Staphylococcus aureus; in assay [4]) were 1.6 µg/mL (≈ 3.34 µM) and 100 µg/mL (≈ 209 µM), respectively.

Turning to `COc1ccc2nc(C)cc(-n3cc(CN4CCN(C(=O)C5CC5)CC4)nn3)c2c1`, the MIC in assay [1] was determined as 5 µg/mL (≈ 12.3 µM); against Pseudomonas aeruginosa it was 0.4 µg/mL (≈ 0.984 µM); in assay [2], 100 µg/mL (≈ 246 µM); in the assay with Escherichia coli it was 0.4 µg/mL (≈ 0.984 µM); in the assay on Klebsiella pneumoniae it was 0.2 µg/mL (≈ 0.492 µM); against Streptococcus pyogenes, 0.4 µg/mL (≈ 0.984 µM). Besides, the MIC stood at 0.8 µg/mL (≈ 1.97 µM) against Staphylococcus aureus and 100 µg/mL (≈ 246 µM) in assay [4]. In addition, in assay [3], the “inhibition (INH)” value was 90%.

Take `COc1ccc2nc(C)cc(-n3cc(CNC(=O)c4ccc(C)cc4)nn3)c2c1`: the MIC in [1] stood at 100 µg/mL (≈ 258 µM); in the assay on Pseudomonas aeruginosa it was 6.25 µg/mL (≈ 16.1 µM); in [2], 100 µg/mL (≈ 258 µM); against Escherichia coli, 3.12 µg/mL (≈ 8.05 µM); against Klebsiella pneumoniae it was 3.12 µg/mL (≈ 8.05 µM); in the assay on Streptococcus pyogenes, 0.8 µg/mL (≈ 2.06 µM). For the same compound, the MIC in the assay with Staphylococcus aureus came to 1.6 µg/mL (≈ 4.13 µM); in [4] it was 100 µg/mL (≈ 258 µM).

Turning to `COc1ccc2nc(C)cc(-n3cc(CNS(=O)(=O)c4ccccc4)nn3)c2c1`, the MIC was found to be 100 µg/mL (≈ 244 µM) in assay [1]; 6.25 µg/mL (≈ 15.3 µM) against Pseudomonas aeruginosa; 100 µg/mL (≈ 244 µM) in assay [2]; 6.25 µg/mL (≈ 15.3 µM) in the assay with Escherichia coli; 6.25 µg/mL (≈ 15.3 µM) against Klebsiella pneumoniae; 6.25 µg/mL (≈ 15.3 µM) against Streptococcus pyogenes. The MIC was 12.5 µg/mL (≈ 30.5 µM) with Staphylococcus aureus and 100 µg/mL (≈ 244 µM) in assay [4].

Take `CCc1ccc(C(=O)NCc2cn(-c3cc(C)nc4ccc(OC)cc34)nn2)cc1`: the MIC in [1] was determined as 100 µg/mL (≈ 249 µM); with Pseudomonas aeruginosa, 6.25 µg/mL (≈ 15.6 µM); in [2], 100 µg/mL (≈ 249 µM); against Escherichia coli, 3.12 µg/mL (≈ 7.77 µM); against Klebsiella pneumoniae, 3.12 µg/mL (≈ 7.77 µM); in the assay on Streptococcus pyogenes, 3.12 µg/mL (≈ 7.77 µM). The MIC against Staphylococcus aureus stood at 3.12 µg/mL (≈ 7.77 µM); in assay [4], 100 µg/mL (≈ 249 µM). The “inhibition (INH)” value in assay [3] worked out at 80%.
